Assay results: ChEMBL document CHEMBL1139704, “Discovery of potent inhibitors of pseudomonal quorum sensing via pharmacophore modeling and in silico screening” (Bioorg Med Chem Lett, 2006)
Calls of active or inactive are those of the source. No cut-off for these calls is given here.

Key:
Format in all cases: functional, organism-based
Pseudomonas aeruginosa [1] = assay: Inhibition of pyoverdin production in Pseudomonas aeruginosa
Method in brief: (§1)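 Overnight nutrient broth cultures were pelleted, resuspended, grown to mid-log phase (OD600 0.3–0.5), and diluted to OD600 0.05. Cultures were exposed to compound in water at 50.00, 25.00, 10.00, 5.00, 2.50, 1.00, 0.10, 0.001 or zero final concentration, shaken 18 h at 37 C. Viable cells were counted, and the pellet OD600 was used to normalise pigment per bacterial OD unit.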

Pseudomonas aeruginosa [2] = assay: Inhibition of pyocyanin production in Pseudomonas aeruginosa; method in brief: as §1
Pseudomonas aeruginosa [3] = assay: Inhibition of pyoverdin production in Pseudomonas aeruginosa ATCC 9027; method in brief: as §1
Pseudomonas aeruginosa [4] = assay: Inhibition of pyocyanin production in Pseudomonas aeruginosa ATCC 9027; method in brief: as §1

| Molecule | Activity (Pseudomonas aeruginosa [1]) | Activity (Pseudomonas aeruginosa [2]) | IC50 (Pseudomonas aeruginosa [3]) [nM] | IC50 (Pseudomonas aeruginosa [1]) [nM] | IC50 (Pseudomonas aeruginosa [2]) [nM] | IC50 (Pseudomonas aeruginosa [4]) [nM] |
| --- | --- | --- | --- | --- | --- | --- |
| CCOP(=O)(OCC)O/N=C(/C)c1cccc(C)c1 | inactive | inactive |  |  |  |  |
| PHENYL MERCURIC NITRATE |  |  | 3980 | 3160 | 3020 | 3240 |
| THIMEROSAL |  |  | 3170 | 603 | 708 | 3160 |
| triethylplumbyl 4-methylbenzenesulfonate |  |  | 794 | 355 | 282 | 158 |
